Each structure is given as a SMILES string.

Data set [1] has as its target T1, Glucagon receptor (Homo sapiens, UniProt P47871). Description: Antagonist activity at human glucagon receptor expressed in CHO cells assessed as inhibition of forskolin/glucagon-induced cAMP production preincubated for 30 mins before glucagon challenge measured after 30 mins using [125I]-cAMP by liquid scintillation counting. The format is functional, cell-based. The method in brief:
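Glucagon-induced cAMP production measured in CHO cells transfected with hGCGR. IC50 reported as the average rounded to two significant figures, with SEM when measured more than once.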
(Changes in cAMP serve as a functional read-out for many G protein-coupled receptors.)

Data set [2] deals with T1, Glucagon receptor. Briefly: Displacement of [125I]-glucagon from human glucagon receptor expressed in CHO cells after 4 to 12 hrs by scintillation proximity assay. The format is cell-based. The gist of the method:
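Scintillation proximity assay on membranes from CHO cells expressing hGCGR, measuring inhibition of ¹²⁵I-labelled glucagon binding. IC50 reported as the average rounded to two significant figures, with standard error of the mean when more than one measurement was made.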
Background: Displacement assays read how much labelled ligand stays bound in the presence of the test substance.

Data set [3] is described as follows: Plasma clearance in rat at 1 mg/kg, iv and 2 mg/kg, po. The data set is classed as ADME, organism-based. The method in brief:
(§1)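 Rat PK with dosing at 1 mg/kg IV and 2 mg/kg PO, vehicle DMSO/water/PEG400 15:35:55. Parameters were plasma clearance, Vd, t1/2, dose-normalised PO AUC and Cmax, and %F.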

Data set [4] can be described thus: Volume of distribution in rat at 1 mg/kg, iv and 2 mg/kg, po. The data set is classed as ADME, organism-based. Particulars: in vivo. The gist of the method:
as §1

Data set [5] in a line: Oral bioavailability in rat at 2 mg/kg. The format is ADME, organism-based. The note with it: in vivo. The method in brief:
as §1

The subject of data set [6] is Rattus norvegicus. Briefly: Dose normalised Cmax in rat at 1 mg/kg, iv and 2 mg/kg, po. The data set is classed as ADME, organism-based. Particulars: in vivo. The method in brief: as §1
Data set [7] deals with Rattus norvegicus. Briefly: Dose normalised AUC in rat at 2 mg/kg, po. The data set is classed as ADME, organism-based. Further details: dose 2 mg/kg, route oral. The note with it: in vivo. The method in brief: as §1
A short description of data set [8]: Half life in rat at 1 mg/kg, iv and 2 mg/kg, po. The format is ADME, organism-based. Particulars: in vivo. The method in brief:
as §1

Data set [9] can be described thus: Clearance in rat. Particulars: in vivo. The data set is classed as ADME, organism-based. The gist of the method:
as §1

The nature of data set [10]: Oral bioavailability in rat. The format is ADME, organism-based. Particulars: in vivo. The method in brief: as §1
A short description of data set [11]: Solubility of the compound. The format is physicochemical.

T1 sequence (P47871 whole entry): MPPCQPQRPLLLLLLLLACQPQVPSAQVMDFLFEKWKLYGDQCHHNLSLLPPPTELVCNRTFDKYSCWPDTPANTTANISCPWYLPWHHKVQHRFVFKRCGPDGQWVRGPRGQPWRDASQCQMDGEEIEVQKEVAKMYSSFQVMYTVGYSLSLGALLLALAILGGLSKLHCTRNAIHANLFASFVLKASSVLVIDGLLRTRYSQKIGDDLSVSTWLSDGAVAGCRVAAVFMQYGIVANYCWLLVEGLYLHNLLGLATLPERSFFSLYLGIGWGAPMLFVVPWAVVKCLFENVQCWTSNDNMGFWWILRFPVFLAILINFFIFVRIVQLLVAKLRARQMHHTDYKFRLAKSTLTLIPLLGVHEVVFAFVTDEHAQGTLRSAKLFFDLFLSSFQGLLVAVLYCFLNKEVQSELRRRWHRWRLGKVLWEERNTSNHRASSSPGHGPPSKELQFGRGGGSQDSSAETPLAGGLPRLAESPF

Regarding `CCCC(Cc1ccc(C(=O)NCCC(=O)O)cc1)C(=O)c1cc2cc(Cl)ccc2n1-c1cccc(F)c1` (single isomer, unassigned), the IC50 in data set [1] worked out at 150 nM; in data set [2], 47 nM.

`O=C(O)CCNC(=O)c1ccc(C[C@H](CC2CC2)C(=O)c2cc3cc(Cl)ccc3n2-c2cccc(C(F)(F)F)c2)cc1`: the values for the IC50 in [1] and in data set [2] were 55 nM and 37 nM, respectively.

`CCCC(Cc1ccc(C(=O)NCCC(=O)O)cc1)C(=O)c1cc2cc(Cl)ccc2n1-c1ccc(C(F)(F)F)cc1` (single isomer, unassigned): the IC50 came out at 30 nM in data set [1] and 31 nM in data set [2].

Take `CCCC[C@@H](Cc1ccc(C(=O)NCCC(=O)O)cc1)C(=O)c1cc2cc(Cl)ccc2n1-c1cccc(C(F)(F)F)c1`: the IC50 in [1] is 42 nM; in data set [2], 16 nM.

Compound `CCC[C@@H](Cc1ccc(C(=O)NCCC(=O)O)cc1)C(=O)c1cc2cc(Cl)ccc2n1-c1cccc(C(F)(F)F)c1` showed a clearance in data set [3] of 14.2 mL/min/kg. For the same compound, the Vd in data set [4] is 1.5 L/kg. The bioavailability in [5] worked out at 42%. Besides, the Cmax/dose in data set [6] came out at 250 nM. Besides, the AUC/dose in [7] was determined as 0.85 µM·h. In addition, the half-maximal inhibitory concentration (IC50) was found to be 55 nM in data set [1] and 17 nM in data set [2]. Moreover, the half-life in [8] was 1.7 h.

The compound `CCCC(Cc1ccc(C(=O)NCCC(=O)O)cc1)C(=O)c1cc2cc(Cl)ccc2n1-c1ccc(Cl)c(C(F)(F)F)c1` (single isomer, unassigned) showed a clearance in data set [3] of 9.2 mL/min/kg. This compound also displayed a Vd in [4] of 0.84 L/kg. In addition, in data set [5], the bioavailability was found to be 17%. For the same compound, the Cmax/dose in data set [6] came out at 150 nM. Moreover, the AUC/dose in data set [7] was found to be 0.52 µM·h. For the same compound, the IC50 in [1] was 17 nM; in [2] it was 12 nM. This compound also showed a half-life in data set [8] of 1.3 h.

Consider `CCCCC[C@@H](Cc1ccc(C(=O)NCCC(=O)O)cc1)C(=O)c1cc2cc(OC(F)(F)F)ccc2n1-c1cccc(C(F)(F)F)c1`, for which the IC50 was 17 nM in [1] and 5.7 nM in [2].

For the compound `CCCC(Cc1ccc(C(=O)NCCC(=O)O)cc1)C(=O)c1cc2cc(Cl)ccc2n1-c1ccc(Cl)cc1` (single isomer, unassigned), the IC50 stood at 100 nM in data set [1] and 32 nM in [2].

In the case of `CCCCC[C@@H](Cc1ccc(C(=O)NCCC(=O)O)cc1)C(=O)c1cc2cc(C)ccc2n1-c1cccc(C(F)(F)F)c1`, the concentration for half-maximal inhibition (IC50) in [1] was 24 nM; in data set [2], 12 nM.

In data set [9], `CCCC(Cc1ccc(C(=O)NCCC(=O)O)cc1)C(=O)c1cc2cc(Cl)ccc2n1-c1ccc(C(C)(C)C)cc1` (single isomer, unassigned) showed a clearance of 4.7 mL/min/kg. Moreover, in data set [10], the bioavailability is 38%. The half-maximal inhibitory concentration (IC50) in data set [1] and in [2] was 52 nM each time.

In the case of `CCCCC[C@@H](Cc1ccc(C(=O)NCCC(=O)O)cc1)C(=O)c1cc2cc(C(F)(F)F)ccc2n1-c1cccc(C(F)(F)F)c1`, the concentration for half-maximal inhibition (IC50) in data set [1] was 44 nM; in data set [2], 16 nM.

Take `CCCC(Cc1ccc(C(=O)NCCC(=O)O)cc1)C(=O)c1cc2cc(Cl)ccc2n1-c1ccc(OC)c(C(F)(F)F)c1` (single isomer, unassigned): the concentration for half-maximal inhibition (IC50) in [1] was determined as 39 nM; in [2] it was 23 nM.

`O=C(Nc1nnn[nH]1)c1ccc(Cn2c(C(=O)c3ccc(OC(F)(F)F)cc3)cc3ccc(C(F)(F)F)cc32)cc1` yielded a clearance in [9] of 10 mL/min/kg. In [10], this compound showed a bioavailability of 40%. Further, in data set [2], the IC50 turned out to be 51 nM.

For the compound `CCCC(Cc1ccc(C(=O)NCCC(=O)O)cc1)C(=O)c1cc2cc(Cl)ccc2n1-c1cccc(OC(F)(F)F)c1` (single isomer, unassigned), the IC50 in data set [1] was found to be 35 nM; in [2], 24 nM.

As for `CCCC(Cc1ccc(C(=O)NCCC(=O)O)cc1)C(=O)c1cc2cc(Cl)ccc2n1-c1cc(C)cc(C)c1` (single isomer, unassigned), the 50% inhibitory concentration (IC50) in data set [2] worked out at 120 nM.

`CCC[C@H](Cc1ccc(C(=O)NCCC(=O)O)cc1)C(=O)c1cc2cc(Cl)ccc2n1-c1cccc(C(F)(F)F)n1` gave a half-maximal inhibitory concentration (IC50) in data set [2] of 450 nM.

As to `Cn1/c(=N\c2ccc(OC(F)(F)F)cc2)n(Cc2ccc(C(=O)Nc3nnn[nH]3)cc2)c2cc(Cl)c(Cl)cc21`, the solubility entry in [11] is given as “Insoluble”.

As for `CCCC(Cc1ccc(C(=O)NCCC(=O)O)cc1)C(=O)c1cc2cc(Cl)ccc2n1-c1cnc2ccccc2c1` (single isomer, unassigned), the values for the concentration for half-maximal inhibition (IC50) in [1] and in data set [2] were 718 nM and 58 nM, respectively.

In the case of `CCCC(Cc1ccc(C(=O)NCCC(=O)O)cc1)C(=O)c1cc2cc(Cl)ccc2n1-c1ccc2cc(OC)ccc2c1` (single isomer, unassigned), the IC50 in data set [1] is 95 nM; in data set [2], 34 nM.

In turn, `CCC[C@@H](Cc1ccc(C(=O)NCCC(=O)O)cc1)C(=O)c1cc2cc(Cl)ccc2n1-c1cccc(C(F)(F)F)n1` returned a clearance in data set [3] of 24 mL/min/kg. The same compound came in with a Vd in data set [4] of 0.9 L/kg. This compound came in with a bioavailability in data set [5] of 9.1%. In addition, the Cmax/dose in data set [6] is 70 nM. The same compound registered an AUC/dose in [7] of 0.15 µM·h. The figures for the IC50 in data set [1] and in [2] were 34 nM and 9.2 nM, respectively. In data set [8], the half-life is 1.1 h.

As to `CCCCC[C@@H](Cc1ccc(C(=O)NCCC(=O)O)cc1)C(=O)c1cc2cc(OC)ccc2n1-c1cccc(C(F)(F)F)c1`, the IC50 in [1] is 35 nM; in data set [2] it was 26 nM.

With `CCCC(Cc1ccc(C(=O)NCCC(=O)O)cc1)C(=O)c1cc2cc(Cl)ccc2n1-c1ccc(OC(F)(F)F)cc1` (single isomer, unassigned), the IC50 was 45 nM in data set [1] and 28 nM in data set [2].

For the compound `CC(C)CC[C@@H](Cc1ccc(C(=O)NCCC(=O)O)cc1)C(=O)c1cc2cc(Cl)ccc2n1-c1cccc(C(F)(F)F)c1`, the IC50 was found to be 36 nM in data set [1] and 17 nM in [2].

In the case of `CCCC(Cc1ccc(C(=O)NCCC(=O)O)cc1)C(=O)c1cc2cc(Cl)ccc2n1-c1cc(Cl)cc(Cl)c1` (single isomer, unassigned), the IC50 in data set [2] turned out to be 110 nM.

As to `CCCCC[C@@H](Cc1ccc(C(=O)NCCC(=O)O)cc1)C(=O)c1cc2cc(F)ccc2n1-c1cccc(C(F)(F)F)c1`, the values for the half-inhibitory concentration (IC50) in data set [1] and in data set [2] were 20 nM and 10 nM, respectively.

Consider `CCCC(Cc1ccc(C(=O)NCCC(=O)O)cc1)C(=O)c1cc2cc(Cl)ccc2n1-c1ccc2c(c1)OCCO2` (single isomer, unassigned), for which the IC50 in [1] was 49 nM; in data set [2], 28 nM.

As usually defined, the IC50 is the concentration that gives 50% inhibition. Broadly, the bioavailability is dose-corrected exposure relative to a reference, in per cent. A high value points to much systemic uptake. Usually half-life stands for how long it takes for the measured level to halve. A higher half-life goes with slow decline.
